Assay results: ChEMBL document CHEMBL2429829, “Inhibitors of the aminoglycoside 6'-N-acetyltransferase type Ib [AAC(6')-Ib] identified by in silico molecular docking” (Bioorg Med Chem Lett, 2013)

Experiment: Inhibition of aminoglycoside 6'-N-acetyltransferase Ib (unknown origin)-mediated acetylation expressed in Escherichia coli using kanamycin A and acetyl CoA as substrate at 100 uM preincubated for 10 mins followed by enzyme addition by spectrophotometric analysis relative to control
How it was run: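 Enzyme: thioredoxin-fused AAC(6′)-Ib, arabinose-induced in E. coli, partially purified by DEAE ion exchange. Reaction: 20 mM Tris pH 7.5, 0.2 mM DTNB, 50 μM acetyl CoA, 18 μM kanamycin A, compound at 100 μM in 10% DMSO. Mix held 10 min at room temperature before enzyme added. CoA–SH release read at 412 nm. Percent inhibition from initial velocities versus no-compound reactions; mean of three experiments.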

Structure (SMILES): O=C(OCc1ccc(S(=O)(=O)c2ccccc2)cc1)c1ccc2c(c1)-c1ccccc1C2=O
- inhibition: 0%

Structure (SMILES): Cc1cc(C)c2nc(Nc3nc(C)cc(-c4ccccc4)n3)nc(C)c2c1
- inhibition: 0%

Structure (SMILES): O=C(c1cc(-c2ccc3c(c2)OCO3)nc2ccccc12)N1CCN(c2ccccc2F)CC1
- inhibition: 0%

Structure (SMILES): Cc1ccc2nc(-c3ccc(Cl)c(NC(=S)NC(=O)c4ccccc4C)c3)oc2c1
- inhibition: 0%

Structure (SMILES): O=C1C(=Cc2ccc(-c3ccccc3Cl)o2)C(=O)N(c2ccccc2)C(=S)N1c1ccccc1
- inhibition: 0%

Structure (SMILES): Cc1ccccc1Nc1nnc(-c2ccc(C(=O)NCCO)cc2)c2ccccc12
- inhibition: 0%

Structure (SMILES): Cc1ccc2nc(NC(=S)NC(=O)c3oc4ccccc4c3C)sc2c1
- inhibition: 0%

Structure (SMILES): Cc1ccc(N2C(=O)NC(=O)/C(=C\c3ccc(-c4ccccc4C(=O)O)o3)C2=O)cc1
- inhibition: 0%

Structure (SMILES): O=C(c1cc(-c2ccccc2Cl)nc2ccccc12)N1CCN(Cc2ccc3c(c2)OCO3)CC1
- inhibition: 0%

Structure (SMILES): O=C(O)c1ccc2c(c1Nc1cccc3c1C(=O)c1ccccc1C3=O)C(=O)c1ccccc1C2=O
- inhibition: 0%

Structure (SMILES): N#Cc1cccc(Oc2ccc(-c3nc4ccccc4nc3-c3ccccc3)cc2)c1C#N
- inhibition: 0%

Structure (SMILES): O=C1C(=Cc2ccco2)C(=O)N(c2ccccc2)C(=O)N1c1ccccc1
- inhibition: 0%

Structure (SMILES): Cc1nc(N/N=C/c2ccc(OC(=O)c3cccnc3)cc2)c2c3c(sc2n1)CCCC3
- inhibition: 0%

Structure (SMILES): O=C1C(=Cc2ccc(-c3ccc(Cl)cc3[N+](=O)[O-])o2)C(=O)N(c2ccccc2)C(=S)N1c1ccccc1
- inhibition: 0%

Structure (SMILES): O=C(Nc1ccc(Oc2cccnc2)cc1)[C@@H]1CCCCN1Cc1ccc2c(c1)CCO2
- inhibition: 0%

Structure (SMILES): O=C1C(=Cc2ccco2)C(=O)N(c2ccccc2)C(=S)N1c1ccccc1
- inhibition: 0%

Structure (SMILES): Cc1ccc(S(=O)(=O)Nc2c3ccccc3c(O)c3c4c(oc23)CC(C)(C)CC4=O)cc1
- inhibition: 0%

Structure (SMILES): Brc1ccc2nc(Nc3cccc4ccccc34)nc(-c3ccccc3)c2c1
- inhibition: 0%

Structure (SMILES): Cc1cccc(C)c1NC(=O)C(Cc1c[nH]c2ccccc12)NC(=O)Oc1ccccc1 (stereo not drawn)
- inhibition: 0%

Structure (SMILES): Cn1c(SCC(=O)Nc2cccc3ccccc23)nnc1-c1ccc(F)cc1
- inhibition: 0%

Structure (SMILES): Cc1ccc(NC(=O)COc2ccc3c4c(c(=O)oc3c2)CCCCC4)cc1
- inhibition: 0%

Structure (SMILES): O=C1C(=Cc2ccc(-c3ccccc3[N+](=O)[O-])o2)C(=O)N(c2ccccc2)C(=S)N1c1ccccc1
- inhibition: 0%

Structure (SMILES): Cc1ccnc(Nc2nc(-c3ccc4ccccc4c3)cs2)c1
- inhibition: 0%

Structure (SMILES): S=C(N/N=C1/CCCc2c1[nH]c1ccc(C3CCCCC3)cc21)Nc1ccccc1
- inhibition: 0%

Structure (SMILES): O=C1NCCN(Cc2cccc(F)c2F)[C@H]1CC(=O)N1CCc2c([nH]c3ccccc23)C1
- inhibition: 0%

Structure (SMILES): O=C1NC(=O)N(c2ccc(F)cc2)C(=O)/C1=C/c1cc(Cl)ccc1OCc1ccc(C(=O)O)cc1
- inhibition: 0%

Structure (SMILES): CCc1ccc(-c2nc3ccccc3c(C(=O)Nc3ccc(C(=O)N4CCCC4)cc3)c2C)cc1
- inhibition: 0%

Structure (SMILES): CC(C)(C)NC(=O)c1cccc(NC(=O)c2ccc3c(c2)C(=O)N(Cc2ccncc2)C3=O)c1
- inhibition: 0%

Structure (SMILES): O=C1NC(=O)N(c2ccccc2)C(=O)/C1=C/c1cc(Cl)ccc1OCc1ccc(C(=O)O)cc1
- inhibition: 0%

Structure (SMILES): O=C(NC(=S)Nc1nc(-c2cccc3ccccc23)cs1)c1ccc2c(c1)OCCO2
- inhibition: 0%

Structure (SMILES): Cc1ccc(-c2nnn(CC(=O)Nc3ccc4c(c3)OCCO4)n2)cc1
- inhibition: 0%

Structure (SMILES): O=C(NC1CCCc2c1cnn2-c1ccccc1F)c1ccc(-n2ccnc2)cc1 (stereo not drawn)
- inhibition: 15%

Structure (SMILES): O=C(CSc1nc2ccccc2c(=O)n1Cc1ccccc1)c1cc2ccccc2o1
- inhibition: 0%

Structure (SMILES): O=C(NC(=S)Nc1ccc2c3c(oc2c1)CCCC3)c1ccc2c(c1)OCO2
- inhibition: 0%

Structure (SMILES): Cc1ccc(-c2cc(C(=O)NCc3ccc(S(N)(=O)=O)cc3)c3ccccc3n2)cc1C
- inhibition: 0%

Structure (SMILES): O=C(CSc1nnnn1-c1ccccc1)Nc1ccc(-c2ccc([N+](=O)[O-])cc2)cc1
- inhibition: 0%

Structure (SMILES): O=C1NC(=S)N(c2ccccc2)C(=O)/C1=C/c1ccc(OCc2ccccc2)cc1
- inhibition: 0%

Structure (SMILES): O=C(NCc1ccc(-c2nc3ccccc3o2)cc1)c1cccc(-c2cc3ccccc3oc2=O)c1
- inhibition: 0%
